Laboratory results: ChEMBL document CHEMBL5107939, “Optimization of brain-penetrant picolinamide derived leucine-rich repeat kinase 2 (LRRK2) inhibitors” (RSC Med Chem, 2021)
pIC50: −log10 of the molar value.

What was measured:
[1] = molecular target: T1, Leucine-rich repeat serine/threonine-protein kinase 2 (Homo sapiens, UniProt Q5S007, G2019S); assay: Inhibition of human LRRK2 G2019S mutant expressed in human SH-SY5Y cells assessed as inhibition of tetracycline induced LRRK2 phosphorylation at Ser935 residue incubated for 90 mins by MSD assay; format: cell-based
Procedure, shortened: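 SH-SY5Y neuroblastoma cells carrying LRRK2 G2019S, grown in DMEM/F-12 with GlutaMax, 10% Tet-free FBS, nonessential amino acids and pen-strep at 37 °C, 5% CO2. Expression induced with Tet (2 µg/ml) 48-72 h before treatment. Compound exposure 90 min. Lysates captured on anti-LRRK2-coated MSD plates, probed for pSer935 or total LRRK2 with Sulfo-Tag read-out. IC50 from standard 4P fit of % inhibition.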

[2] = molecular target: Dual specificity protein kinase CLK2 (Homo sapiens, UniProt P49760); assay: Inhibition of CLK2 (unknown origin) assessed as substrate phosphorylation using coumarin and fluorescein-labeled peptide as substrate incubated for 1 hr by Z'-LYTE kinase assay
Procedure, shortened: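 CLK2 Z'-LYTE coupled-enzyme kit format, 10-point titration from DMSO; enzyme, substrate and compound reacted 1 h at ambient temperature; after development solution, read at excitation 400 nm; activity from coumarin 445 nm/fluorescein 520 nm emission ratio.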

[3] = molecular target: T1, Leucine-rich repeat serine/threonine-protein kinase 2; assay: Inhibition of recombinant human GST20 tagged truncated LRRK2 G2019S mutant assessed as substrate phosphorylation preincubated for 15 mins followed by substrate addition and measured after 90 mins using fluorescein-labeled LRRK2tide as substrate in presence of ATP by TR-FRET based Lanthascreen kinase activity assay
Procedure, shortened: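 Enzyme 1.25 nM in 50 mM Tris pH 8.5, 10 mM MgCl2, 0.01% Brij-35, 1 mM EGTA, 2 mM DTT, 0.05 mM orthovanadate. Compound (top 9.99 µM in DMSO, ten-point serial dilution) preincubated 15 min at RT. […] Stopped with EDTA plus 2 nM Tb anti-pERM, 1 h RT. 520/495 nm ratio read. IC50 from 4-parameter logistic fit, mean of several runs.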

[4] = species on record: Homo sapiens; assay: Selectivity ratio, ratio of IC50 for inhibition of CLK2 (unknown origin) to IC50 for inhibition of recombinant human GST20 tagged truncated LRRK2 G2019S mutant
[5] = Plasma clearance in po dosed CD rat measured after 120 mins by LC-MS/MS analysis; format: ADME, organism-based
[6] = MRT in po dosed CD rat measured after 120 mins by LC-MS/MS analysis; format: ADME, organism-based; details: in vivo
[7] = Mutagenicity in Salmonella typhimurium TA1535 at 30 to 5000 ug in presence of S9 metabolic activation system for 48 hrs by ames test; format: toxicity, Salmonella enterica subsp. enterica serovar Typhimurium; details: in vitro, dose 30-5000 µg
Procedure, shortened: (§1)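 Plate incorporation Ames test with S9 from phenobarbital/beta-naphthoflavone-induced male Wistar Han rat liver; 30, 100, 300, 1000, 3000, 5000 µg/plate; triplicate minimal glucose agar plates with trace histidine; 48 h at 37 °C; positive if 2-fold revertant increase over vehicle with dose relation.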

[8] = Mutagenicity in Salmonella typhimurium TA98 at 30 to 5000 ug in presence of S9 metabolic activation system for 48 hrs by ames test; format: toxicity, Salmonella enterica subsp. enterica serovar Typhimurium; details: dose 30-5000 µg; procedure, shortened: as §1
[9] = Mutagenicity in Salmonella typhimurium TA100 at 30 to 5000 ug in presence of S9 metabolic activation system for 48 hrs by ames test; format: toxicity, Salmonella enterica subsp. enterica serovar Typhimurium; details: dose 30-5000 µg; procedure, shortened: as §1
[10] = In vivo inhibition of LRRK2 in CD rat assessed as reduction in serine 935 phosphorylated LRRK2 in striatum at 10 mg/kg, po and measured after 2 hrs by MSD immunoassay; format: functional
Procedure, shortened: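 Male CD rats (125-150 g) dosed orally with compound suspended in 10% Tween 80 (5 mL/kg) or vehicle, euthanized by CO2 2 h later; striatum dissected, frozen on dry ice; pSer935 LRRK2 measured by MSD immunoassay as pSer935/total LRRK2 ratio, mean ± S.E.M.; one-way ANOVA with Dunnett's post hoc test.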

[11] = Intrinsic clearance in po dosed CD rat measured after 120 mins by LC-MS/MS analysis; format: ADME, organism-based; details: in vivo, 2 h
[12] = system: P-gp (rat Mdr1a); assay: Substrate activity at P-gp (unknown origin) expressed in LLC-PK1 cells transfected with rat Mdr1a assessed as efflux ratio of apparent permeability across basolateral to apical side to apparent permeability across apical to basolateral side at 1 uM incubated for 3 hrs by LC-MSMS analysis; format: ADME, cell-based, Sus scrofa; details: pig
[13] = Intrinsic clearance in po dosed Beagle dog and measured upto 24 hrs by LC-MS/MS analysis; format: ADME, organism-based, Canis lupus familiaris; details: in vivo
[14] = Plasma clearance in po dosed Beagle dog and measured upto 24 hrs by LC-MS/MS analysis; format: ADME, organism-based, Canis lupus familiaris
[15] = Brain to plasma permeability coefficient, Kp in CD rat plasma assessed as unbound fraction at 3 to 100 mg/kg, po and measured after 2 hrs by LC/MS/MS analysis; format: ADME, organism-based; details: in vivo, dose 3-100 mg/kg
[16] = MRT in po dosed Beagle dog and measured upto 24 hrs by LC-MS/MS analysis; format: ADME, organism-based, Canis lupus familiaris; details: in vivo
[17] = system: P-gp (rat Mdr1a); assay: Substrate activity at P-gp (unknown origin) expressed in LLC-PK1 cells transfected with rat Mdr1a assessed as apparent permeability at 1 uM incubated for 3 hrs by LC-MSMS analysis; format: ADME, cell-based, Sus scrofa; details: pig
[18] = molecular target: Sodium channel protein type 5 subunit alpha (Homo sapiens, UniProt Q14524); assay: Inhibition of human NaV1.5 expressed in HEK293 by PatchXpress automated patch clamp assay; format: cell-based
Sequence of Sodium channel protein type 5 subunit alpha (Q14524 whole entry): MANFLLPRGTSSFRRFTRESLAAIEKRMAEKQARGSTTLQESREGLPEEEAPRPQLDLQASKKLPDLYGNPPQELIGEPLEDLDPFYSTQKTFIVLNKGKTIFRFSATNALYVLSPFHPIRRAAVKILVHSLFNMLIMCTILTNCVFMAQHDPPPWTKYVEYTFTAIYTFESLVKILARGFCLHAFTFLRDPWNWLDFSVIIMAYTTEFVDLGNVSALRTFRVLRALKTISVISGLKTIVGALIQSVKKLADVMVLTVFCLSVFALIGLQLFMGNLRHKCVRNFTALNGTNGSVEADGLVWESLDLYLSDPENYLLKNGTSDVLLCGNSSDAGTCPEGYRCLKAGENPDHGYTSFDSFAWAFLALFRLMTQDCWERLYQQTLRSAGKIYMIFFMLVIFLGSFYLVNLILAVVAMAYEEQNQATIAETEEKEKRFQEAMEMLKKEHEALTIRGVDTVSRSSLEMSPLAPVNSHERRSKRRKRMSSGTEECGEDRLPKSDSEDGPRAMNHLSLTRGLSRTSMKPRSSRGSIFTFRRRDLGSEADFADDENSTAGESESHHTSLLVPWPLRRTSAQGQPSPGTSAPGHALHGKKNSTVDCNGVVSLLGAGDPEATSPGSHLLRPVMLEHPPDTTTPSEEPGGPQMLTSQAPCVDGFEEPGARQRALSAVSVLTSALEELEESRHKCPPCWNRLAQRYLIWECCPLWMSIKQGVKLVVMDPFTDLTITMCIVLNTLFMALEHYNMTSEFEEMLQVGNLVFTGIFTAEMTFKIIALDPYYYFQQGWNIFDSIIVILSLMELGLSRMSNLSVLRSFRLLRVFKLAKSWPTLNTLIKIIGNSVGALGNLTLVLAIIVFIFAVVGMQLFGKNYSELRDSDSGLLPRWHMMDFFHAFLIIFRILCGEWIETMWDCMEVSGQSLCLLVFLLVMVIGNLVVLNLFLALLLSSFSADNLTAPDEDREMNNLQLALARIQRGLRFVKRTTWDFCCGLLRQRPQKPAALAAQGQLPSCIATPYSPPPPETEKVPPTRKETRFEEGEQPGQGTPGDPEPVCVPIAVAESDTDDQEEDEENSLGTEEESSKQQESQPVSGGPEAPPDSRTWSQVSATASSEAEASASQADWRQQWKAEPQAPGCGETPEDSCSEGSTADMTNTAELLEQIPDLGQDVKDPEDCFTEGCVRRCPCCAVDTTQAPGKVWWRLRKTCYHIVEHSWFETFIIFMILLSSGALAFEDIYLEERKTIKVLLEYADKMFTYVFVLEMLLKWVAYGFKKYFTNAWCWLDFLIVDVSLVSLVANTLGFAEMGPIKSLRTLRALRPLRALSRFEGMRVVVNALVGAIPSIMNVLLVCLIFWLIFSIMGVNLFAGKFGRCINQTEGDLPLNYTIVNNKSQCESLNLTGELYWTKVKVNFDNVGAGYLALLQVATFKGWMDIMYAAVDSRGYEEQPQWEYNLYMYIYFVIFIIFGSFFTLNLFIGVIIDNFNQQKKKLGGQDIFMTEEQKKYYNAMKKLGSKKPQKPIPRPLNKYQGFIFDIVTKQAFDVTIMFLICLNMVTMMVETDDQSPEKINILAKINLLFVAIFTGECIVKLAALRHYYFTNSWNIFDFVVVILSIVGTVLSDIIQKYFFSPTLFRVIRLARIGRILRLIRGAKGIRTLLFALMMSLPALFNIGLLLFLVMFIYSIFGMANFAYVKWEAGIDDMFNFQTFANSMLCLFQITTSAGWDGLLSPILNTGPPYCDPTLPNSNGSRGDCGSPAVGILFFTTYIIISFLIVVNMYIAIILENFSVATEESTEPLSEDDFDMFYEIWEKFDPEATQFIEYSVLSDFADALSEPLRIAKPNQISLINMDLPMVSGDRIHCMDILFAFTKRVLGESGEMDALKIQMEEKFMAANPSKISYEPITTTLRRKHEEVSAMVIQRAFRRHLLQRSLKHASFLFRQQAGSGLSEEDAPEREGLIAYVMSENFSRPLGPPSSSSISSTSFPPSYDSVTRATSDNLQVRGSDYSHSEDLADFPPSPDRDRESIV

Sequence of Dual specificity protein kinase CLK2 (P49760 whole entry): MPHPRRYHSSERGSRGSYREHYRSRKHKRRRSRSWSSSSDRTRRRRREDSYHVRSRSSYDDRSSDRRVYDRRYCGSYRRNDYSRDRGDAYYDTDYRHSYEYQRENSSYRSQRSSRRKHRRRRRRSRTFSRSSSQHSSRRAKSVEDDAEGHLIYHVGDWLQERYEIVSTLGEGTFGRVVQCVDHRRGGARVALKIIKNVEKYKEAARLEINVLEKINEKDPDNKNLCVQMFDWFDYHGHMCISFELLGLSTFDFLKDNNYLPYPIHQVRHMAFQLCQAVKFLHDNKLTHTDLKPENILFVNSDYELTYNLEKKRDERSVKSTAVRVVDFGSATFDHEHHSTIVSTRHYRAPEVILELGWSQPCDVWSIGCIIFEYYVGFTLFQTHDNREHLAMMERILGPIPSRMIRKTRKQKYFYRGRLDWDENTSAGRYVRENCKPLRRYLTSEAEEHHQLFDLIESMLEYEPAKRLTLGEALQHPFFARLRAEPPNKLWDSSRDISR
T1 sequence (Q5S007 whole entry G2019S): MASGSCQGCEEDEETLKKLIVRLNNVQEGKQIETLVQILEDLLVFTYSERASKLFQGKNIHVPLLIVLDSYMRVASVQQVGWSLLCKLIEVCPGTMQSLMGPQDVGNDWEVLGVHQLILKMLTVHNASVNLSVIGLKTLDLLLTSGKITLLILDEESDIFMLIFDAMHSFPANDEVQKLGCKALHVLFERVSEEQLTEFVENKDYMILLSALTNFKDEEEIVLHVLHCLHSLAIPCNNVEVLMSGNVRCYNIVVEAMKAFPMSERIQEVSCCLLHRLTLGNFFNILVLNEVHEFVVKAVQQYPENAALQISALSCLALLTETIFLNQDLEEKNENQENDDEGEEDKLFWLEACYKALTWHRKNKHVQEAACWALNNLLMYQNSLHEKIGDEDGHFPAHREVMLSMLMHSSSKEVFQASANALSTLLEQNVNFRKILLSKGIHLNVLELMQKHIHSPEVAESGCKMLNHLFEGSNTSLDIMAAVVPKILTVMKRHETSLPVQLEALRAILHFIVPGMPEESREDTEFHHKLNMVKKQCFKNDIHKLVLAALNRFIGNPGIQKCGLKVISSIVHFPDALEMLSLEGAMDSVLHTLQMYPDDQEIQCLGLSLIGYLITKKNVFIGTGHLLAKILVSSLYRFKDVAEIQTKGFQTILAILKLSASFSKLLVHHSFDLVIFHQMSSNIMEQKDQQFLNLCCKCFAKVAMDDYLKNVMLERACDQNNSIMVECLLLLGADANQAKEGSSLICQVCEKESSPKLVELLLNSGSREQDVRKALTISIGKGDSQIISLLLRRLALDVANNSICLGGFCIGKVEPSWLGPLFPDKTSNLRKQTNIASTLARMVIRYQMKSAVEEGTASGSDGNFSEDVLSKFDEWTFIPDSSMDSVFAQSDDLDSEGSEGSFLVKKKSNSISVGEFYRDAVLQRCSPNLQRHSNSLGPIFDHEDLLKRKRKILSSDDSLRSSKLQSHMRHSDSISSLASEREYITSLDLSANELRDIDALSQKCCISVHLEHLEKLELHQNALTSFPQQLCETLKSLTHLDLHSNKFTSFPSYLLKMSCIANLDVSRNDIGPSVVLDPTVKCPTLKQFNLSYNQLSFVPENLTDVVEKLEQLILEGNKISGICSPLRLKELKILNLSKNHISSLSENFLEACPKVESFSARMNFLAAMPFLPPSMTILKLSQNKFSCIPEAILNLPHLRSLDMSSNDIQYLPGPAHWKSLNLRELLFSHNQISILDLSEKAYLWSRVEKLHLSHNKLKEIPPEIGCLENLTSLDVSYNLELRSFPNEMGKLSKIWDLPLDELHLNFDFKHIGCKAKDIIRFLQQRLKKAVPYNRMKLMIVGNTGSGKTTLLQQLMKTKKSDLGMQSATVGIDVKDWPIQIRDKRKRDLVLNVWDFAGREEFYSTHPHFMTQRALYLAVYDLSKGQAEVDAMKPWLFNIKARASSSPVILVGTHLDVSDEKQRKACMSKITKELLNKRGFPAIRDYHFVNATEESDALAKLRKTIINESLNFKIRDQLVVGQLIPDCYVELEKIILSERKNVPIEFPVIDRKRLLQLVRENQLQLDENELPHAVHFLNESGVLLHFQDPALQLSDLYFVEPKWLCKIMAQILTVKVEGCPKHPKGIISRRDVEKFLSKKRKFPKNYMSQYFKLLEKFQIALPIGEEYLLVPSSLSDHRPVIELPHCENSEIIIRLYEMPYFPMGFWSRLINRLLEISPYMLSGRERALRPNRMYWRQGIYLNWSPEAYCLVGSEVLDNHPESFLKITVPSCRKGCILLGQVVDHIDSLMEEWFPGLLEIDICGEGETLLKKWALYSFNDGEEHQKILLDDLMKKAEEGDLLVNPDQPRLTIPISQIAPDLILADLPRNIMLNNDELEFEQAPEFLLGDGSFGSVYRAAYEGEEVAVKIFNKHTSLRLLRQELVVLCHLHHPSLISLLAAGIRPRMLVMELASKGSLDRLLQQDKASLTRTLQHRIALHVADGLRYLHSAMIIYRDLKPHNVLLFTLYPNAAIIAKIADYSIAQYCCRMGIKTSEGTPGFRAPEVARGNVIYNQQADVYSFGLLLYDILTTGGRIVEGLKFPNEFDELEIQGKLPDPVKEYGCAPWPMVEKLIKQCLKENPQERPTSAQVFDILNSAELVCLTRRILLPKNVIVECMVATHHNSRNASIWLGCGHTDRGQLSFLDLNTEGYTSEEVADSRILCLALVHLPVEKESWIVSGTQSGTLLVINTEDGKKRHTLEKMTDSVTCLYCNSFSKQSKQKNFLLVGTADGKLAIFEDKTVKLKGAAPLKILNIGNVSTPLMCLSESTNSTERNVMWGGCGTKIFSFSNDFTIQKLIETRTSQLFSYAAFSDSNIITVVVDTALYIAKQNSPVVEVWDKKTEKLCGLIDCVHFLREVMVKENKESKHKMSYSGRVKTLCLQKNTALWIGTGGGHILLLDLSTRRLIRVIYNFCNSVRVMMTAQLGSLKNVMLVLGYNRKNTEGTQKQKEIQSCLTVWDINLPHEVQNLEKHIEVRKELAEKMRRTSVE

Structure (SMILES): Cn1cc(-c2cccc(C(=O)Nc3cc(N4CC5(C(C)(C)O)CC4C5)ncc3C(F)(F)F)n2)cn1
- pIC50 [1]: 8.70
- pIC50 [2]: 8.02
- pIC50 [3]: 8.05

Structure (SMILES): C[C@@H]1CN(c2cc(NC(=O)c3cccc(-c4cnn(C)c4)n3)c(C(F)(F)F)cn2)C[C@H](C)O1
- pIC50 [1]: 8.82
- pIC50 [2]: 7.68
- pIC50 [3]: 8.40
- Ratio IC50 [4]: 5

Structure (SMILES): CC(C)(O)[C@@H]1CCN(c2cnc(C(F)(F)F)c(NC(=O)c3cccc(-c4cnn(CC5(C(F)(F)F)CC5)c4)n3)c2)C1
- CL/F [5]: 87 mL/min/kg
- pIC50 [1]: 9.52
- MRT [6]: 1.2 h
- pIC50 [2]: 6.33
- pIC50 [3]: 8.10
- Ratio IC50 [4]: 59

Structure (SMILES): CCn1cc(-c2cccc(C(=O)Nc3cc(N4CC[C@@H](C(C)(C)O)C4)cnc3C(F)(F)F)n2)cn1
- pIC50 [1]: 8.15
- pIC50 [2]: 7.52
- pIC50 [3]: 7.40

Structure (SMILES): Cn1cc(-c2cccc(C(=O)Nc3cnn(C4CCC4)c3)n2)cn1
- pIC50 [1]: 6.04
- pIC50 [2]: 5.22
- pIC50 [3]: 7.28
- Ratio IC50 [4]: 112

Structure (SMILES): Cn1cc(-c2nc(C(=O)Nc3cnn(C4CCC4)c3)cs2)cn1
- pIC50 [1]: 6.57
- pIC50 [2]: 6.92
- Ratio IC50 [4]: 8.5

Structure (SMILES): CC(C)(O)[C@@H]1CCN(c2cc(N)c(C(F)(F)F)cn2)C1
- Activity [7]: Toxic
- Activity [8]: Toxic
- Activity [9]: Toxic

Structure (SMILES): Cn1cc(-c2cccc(C(=O)Nc3cnn(C4CCC4)c3)c2F)cn1
- pIC50 [1]: 5.78
- pIC50 [2]: 6.15
- pIC50 [3]: 7.15
- Ratio IC50 [4]: 10

Structure (SMILES): C[C@@H]1CN(c2cc(-c3n[nH]c4ccc(OC5(C)CC5)cc34)ncn2)C[C@H](C)O1 [MLi-2]
- inhibition in vivo at 10 mg/kg [10]: 72%

Structure (SMILES): CC(C)(O)[C@@H]1CCN(c2cnc(C(F)(F)F)c(NC(=O)c3cccc(-c4cnn(CC5CC5)c4)n3)c2)C1
- CL/F [5]: 38 mL/min/kg
- pIC50 [1]: 9.40
- CL [11]: 78464 mL/min/kg
- MRT [6]: 2.9 h
- pIC50 [2]: 7.64
- pIC50 [3]: 8.07
- Ratio IC50 [4]: 3

Structure (SMILES): CC(C)(O)[C@@H]1CCN(c2cnc(C(F)(F)F)c(NC(=O)c3cccc(-c4cnn(C5CCC5)c4)n3)c2)C1
- CL/F [5]: 31.4 mL/min/kg
- pIC50 [1]: 8.89
- MRT [6]: 2.1 h
- pIC50 [2]: 7.04
- pIC50 [3]: 7.72
- Ratio IC50 [4]: 5

Structure (SMILES): Cn1cc(-c2cccc(C(=O)Nc3cc(N4CC(O)C4)ncc3C(F)(F)F)n2)cn1
- pIC50 [1]: 8.12
- pIC50 [2]: 7.19
- pIC50 [3]: 8.32
- Ratio IC50 [4]: 13

Structure (SMILES): COC1CN(c2cc(NC(=O)c3cccc(-c4cnn(C)c4)n3)c(C(F)(F)F)cn2)C1
- pIC50 [1]: 8.55
- pIC50 [2]: 7.17
- pIC50 [3]: 7.55
- Ratio IC50 [4]: 2.4

Structure (SMILES): Cn1cc(-c2cccc(C(=O)Nc3cc(N4CC[C@@H](C(C)(C)O)C4)cnc3C(F)(F)F)n2)cn1
- CL/F [5]: 6.7 mL/min/kg
- efflux ratio at 3 h, 1 µM [12]: 0.94
- pIC50 [1]: 7.68
- CL [13]: 1029 mL/min/kg
- CL [11]: 271 mL/min/kg
- MRT [6]: 4.9 h
- CL/F [14]: 4.8 mL/min/kg
- Kp [15]: 0.4
- pIC50 [2]: 7.21
- pIC50 [3]: 7.77
- MRT [16]: 9.4 h
- Ratio IC50 [4]: 4
- Papp at 3 h, 1 µM [17]: 29 ×10⁻⁶ cm/s

Structure (SMILES): Cc1nc(N)cc(N2CC[C@@H](C(C)(C)O)C2)n1
- Activity [7]: Non-Toxic
- Activity [8]: Non-Toxic
- Activity [9]: Non-Toxic

Structure (SMILES): C[C@H]1CN(c2cc(NC(=O)c3cccc(-c4cnn(C)c4)n3)c(C(F)(F)F)cn2)CCN1C1COC1
- CL/F [5]: 2.7 mL/min/kg
- CL [11]: 4081 mL/min/kg
- MRT [6]: 2.2 h
- pIC50 [2]: 8.10
- pIC50 [3]: 8.82
- Ratio IC50 [4]: 5

Structure (SMILES): C[C@@H]1[C@H](O)CCN1c1cc(NC(=O)c2cccc(-c3cnn(C)c3)n2)c(C(F)(F)F)cn1
- pIC50 [1]: 8.52
- pIC50 [2]: 7.07
- pIC50 [3]: 8.30

Structure (SMILES): CC(C)(O)[C@@H]1CCN(c2cnc(C(F)(F)F)c(N)c2)C1
- Activity [7]: Non-Toxic
- Activity [8]: Non-Toxic
- Activity [9]: Non-Toxic

Structure (SMILES): CC(C)(O)[C@@H]1CCN(c2cnc(C(F)(F)F)c(NC(=O)c3cccc(-c4cnn(CC(F)(F)F)c4)n3)c2)C1
- CL/F [5]: 42 mL/min/kg
- pIC50 [1]: 9.15
- CL [11]: 2780 mL/min/kg
- MRT [6]: 1.7 h
- pIC50 [18]: 4.52
- pIC50 [2]: 6.35
- pIC50 [3]: 8.00
- Ratio IC50 [4]: 42

Structure (SMILES): C[C@@H]1[C@@H](O)CN1c1cc(NC(=O)c2cccc(-c3cnn(C)c3)n2)c(C(F)(F)F)cn1
- pIC50 [1]: 8.70
- pIC50 [2]: 7.92
- pIC50 [3]: 8.70

Structure (SMILES): Cn1cc(-c2nccc(C(=O)Nc3cnn(C4CCC4)c3)n2)cn1
- pIC50 [1]: 6.02
- pIC50 [2]: 4.77
- Ratio IC50 [4]: 505

Structure (SMILES): Cc1cnc(N2C[C@@H](C)O[C@@H](C)C2)cc1NC(=O)c1cccc(-c2cnn(C)c2)n1
- pIC50 [1]: 7.62
- pIC50 [2]: 6.91
- pIC50 [3]: 8.05
- Ratio IC50 [4]: 14

Structure (SMILES): Cc1nc(NC(=O)c2cccc(-c3cnn(C)c3)n2)cc(N2CC[C@@H](C(C)(C)O)C2)n1
- pIC50 [1]: 7.38
- pIC50 [2]: 6.59
- pIC50 [3]: 8.40
